This sample holds only a part of the variants without activity.
B1: tRNA (parent)
chain: GUUCCGUUGGCGUAAUGGUAACGCGUCUCCCUCCUAAGGAGAAGACUGCGGGUUCGAGUCCCGUACGGAACG

Variants of: B1
Experiment: yeast fitness relative to wild type (ratio to wild type); higher = fitter; tRNA-Arg(CCU), competitive growth, 37 C, YPD
In short: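 Changes in genotype frequencies gave Darwinian fitness relative to wild type. Frequencies were read by 100-nucleotide paired-end sequencing of gene amplicons before and after pooled Saccharomyces cerevisiae strains, carrying tRNA-Arg(CCU) gene variants at the native locus, were competed in YPD at 37°C for 24 hours in six replicates. A genotype was kept only with ≥ 100 starting reads, and estimates < 0.5 were set to 0.5.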

| Variant | yeast fitness |
| --- | --- |
| A14C U19G G44C C62G | ≤ 0.5 |
| A14G C31U A37G A45C A70G | ≤ 0.5 |
| A14C C30A A36G C62U G63A A70U | ≤ 0.5 |
| A14C U16C G51C G58A | 0.528 |
| A14G A15G U35C | 0.572 |
| A14G C27A C49G U53A C62A | ≤ 0.5 |
| A14G C24U C55U G67C | ≤ 0.5 |
| A14C U28C A40G C55A A57C C62U | ≤ 0.5 |
| A14G A36G A45U | 0.534 |
| A14G A36U A65G | ≤ 0.5 |
| A14C A37C A65U | ≤ 0.5 |
| A14G A21U U47G C49G G56C | ≤ 0.5 |
| A14C A65U | 0.62 |
| A14C A65C | 0.635 |
| A14C C24U G51C U54A | ≤ 0.5 |
| A14G C22A C27G A42U | ≤ 0.5 |
| A14G C27G U54C | ≤ 0.5 |
| A14G A37C G56A | ≤ 0.5 |
| A14C C24U U35C C46G G52A C61A | 0.535 |
| A14G A20G A42U | 0.696 |
| A14C C27G C46G C62U | ≤ 0.5 |

| Variant | yeast fitness |
| --- | --- |
| A14C C30U A43G | ≤ 0.5 |
| A14G C49G A69U A70C | 0.618 |
| A14C A21U A42C G58C | ≤ 0.5 |
| A14C U59C | 0.687 |
| A14C G17C G18A G23C | 0.554 |
| A14C C62U | 0.853 |
| A14C U19G C31G C33U A42G U64C A65G A69C | ≤ 0.5 |
| A14C C55A A65U | ≤ 0.5 |
| A14C C61G | 0.536 |
| A14G C29U A37G A65G | ≤ 0.5 |
| A14C G50A C55G C62A | 0.692 |
| A14G A36U A37G C46A G48A | ≤ 0.5 |
| A14C A40U C55G C61U C66U | ≤ 0.5 |
| A14C A21C C46A C49U | ≤ 0.5 |
| A14G C30A C34A A43C C60G C62A | ≤ 0.5 |
| A14C C24U A40U C55G | ≤ 0.5 |
| A14C A40C U47C A57C | ≤ 0.5 |
| A14G A20C C31G A45U G48C | ≤ 0.5 |
| A14C C46G C62U C66U | ≤ 0.5 |
| A14C C55G A57U C62U | ≤ 0.5 |
| A14G C24G C31U | ≤ 0.5 |

| Variant | yeast fitness |
| --- | --- |
| A14C U35C | 0.695 |
| A14C G48C C55U G63U | ≤ 0.5 |
| A14C A21G A37C G50A A57C | ≤ 0.5 |
| A14C A36G G41A G48C U59C A70C | ≤ 0.5 |
| A14C C24A C61A | ≤ 0.5 |
| A14C A45U G50C C66G | ≤ 0.5 |
| A14C G23C A36U | 0.68 |
| A14G C34G A43C U47C | 0.533 |
| A14C U16C A21G C29A C34U A69U | ≤ 0.5 |
| A14G C24U G56A | 0.813 |
| A14C G52C A57C G63C | ≤ 0.5 |
| A14C C30U A37C | 0.552 |
| A14C C46G C60G | ≤ 0.5 |
| A14C C27U C30U C34A C62A | ≤ 0.5 |
| A14C C24G G39A | ≤ 0.5 |
| A14C U28A C61G A69G | ≤ 0.5 |
| A14G A57C | 0.555 |
| A14G C30U | 0.81 |
| A14G A37G | 0.718 |
| A14G A42G G48C | 0.568 |
| A14G A15C C46A A69U | ≤ 0.5 |

| Variant | yeast fitness |
| --- | --- |
| A14C G67A | 0.695 |
| A14G C22A C27A C29U A42C A70C | ≤ 0.5 |
| A14G C27U U28C | 0.541 |
| A14G C27U U47A C62U | 0.566 |
| A14G A36C A57C G68A | ≤ 0.5 |
| A14C C34A G48C | ≤ 0.5 |
| A14C C24A A37G C60U | ≤ 0.5 |
| A14C C31U A69U | ≤ 0.5 |
| A14G C46U G50C G51A C55U A57U C62G A70U | ≤ 0.5 |
| A14G C24U A43U A65C | ≤ 0.5 |
| A14G C22A C27A C29U A42C G63C | ≤ 0.5 |
| A14C G44C | 0.577 |
| A14G C30A C46U G52C C66U | ≤ 0.5 |
| A14C A70G | 0.749 |
| A14G A42C G50A A70C | 0.593 |
| A14C U32G G58A A65C | 0.645 |
| A14C C29A G50A G68C A70C | ≤ 0.5 |
| A14G A45G G50A | ≤ 0.5 |
| A14C A45G | 0.611 |
| A14G C30A A42G G44A | 0.569 |
